For one series, the system named is Hepatocyte. Briefly: Induction of CYP1A2 mRNA expression in human hepatocytes assessed as phenacetin O-deethylation up to 25 uM by LC-MS/MS analysis. Format: ADME, cell-based. The essentials: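 Primary hepatocytes from three donors treated once daily for 3 days: saxagliptin 0.2–25 µM, M2 0.2–100 µM, 0.1% DMSO as vehicle. Microsomal activity assayed by LC-MS/MS: phenacetin 100 µM with 0.02 mg/ml protein (CYP1A2), bupropion 250 µM with 0.02 mg/ml (CYP2B6), testosterone 200 µM with 0.01 mg/ml (CYP3A4). mRNA measured by TaqMan qPCR as 2^ΔCT relative to endogenous control and DMSO.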

Series [1] has as its target T1, Cytochrome P450 3A5 (Homo sapiens, UniProt P20815). Briefly: Drug metabolism assessed as human CYP3A5-mediated 5-hydroxy saxagliptin formation at 10 uM after 30 mins by LC-MS/MS analysis. Format: ADME. The following applies: recombinant enzyme, 0.5 h.
Series [2] can be described thus: Drug metabolism in human assessed as parent compound level in urine at 50 mg, po after up to 168 hrs by LC-MS/MS analysis. It is filed as ADME, organism-based. The following applies: in vivo. In outline: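 Single 50-mg oral solution dose of [14C]saxagliptin (91.5 µCi) given to healthy male subjects after a 10-h fast. Urine collected as 0–12 h and 12–24 h pools, then in 24-h intervals to 168 h. Saxagliptin and M2 measured by validated positive-ESI LC-MS/MS with MRM; urine standard curves 25–5000 ng/ml for saxagliptin and 50–10,000 ng/ml for M2.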

Series [3] addresses T2, Cytochrome P450 3A4 (Homo sapiens, UniProt P08684). Nature of the series: Drug metabolism assessed as human CYP3A4-mediated 5-hydroxy saxagliptin formation at 10 uM after 30 mins by LC-MS/MS analysis. Format: ADME. The following applies: recombinant enzyme, 0.5 h.
Series [4] deals with T2, Cytochrome P450 3A4. Nature of the series: Inhibition of CYP3A4 in human liver microsomes assessed as midazolam 1'-hydroxylation after 3 mins by LC-MS/MS analysis. Format: ADME. A general note: Liver microsomes are a subcellular fraction often used to study metabolism.
Series [5] has as its target T2, Cytochrome P450 3A4. Briefly: Inhibition of CYP3A4 in human liver microsomes assessed as testosterone 6beta-hydroxylation after 3 mins by LC-MS/MS analysis in presence of NADPH. It is filed as ADME.
Series [6] addresses T2, Cytochrome P450 3A4. Nature of the series: Drug metabolism assessed as human CYP3A4-mediated metabolite formation treated with 10 uM of [14C]saxagliptin after 30 mins by LC-MS/MS analysis. Format: ADME. The following applies: recombinant enzyme, 0.5 h. In outline: (§1)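 Expressed human CYP3A4 or CYP3A5 at 500 pmol/ml, incubated with 10 µM [14C]saxagliptin and 1 mM NADPH in 100 mM phosphate buffer pH 7.4 at 37°C for 30 min. Stopped with ice-cold acetonitrile; analysed by LC-MS/MS and off-line radioanalysis.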

In series [7] the target is T1, Cytochrome P450 3A5. Nature of the series: Drug metabolism assessed as human CYP3A5-mediated metabolite formation treated with 10 uM of [14C]saxagliptin after 30 mins by LC-MS/MS analysis. Format: ADME. The following applies: recombinant enzyme, 0.5 h. In outline:
as §1

T2 sequence (P08684 whole entry): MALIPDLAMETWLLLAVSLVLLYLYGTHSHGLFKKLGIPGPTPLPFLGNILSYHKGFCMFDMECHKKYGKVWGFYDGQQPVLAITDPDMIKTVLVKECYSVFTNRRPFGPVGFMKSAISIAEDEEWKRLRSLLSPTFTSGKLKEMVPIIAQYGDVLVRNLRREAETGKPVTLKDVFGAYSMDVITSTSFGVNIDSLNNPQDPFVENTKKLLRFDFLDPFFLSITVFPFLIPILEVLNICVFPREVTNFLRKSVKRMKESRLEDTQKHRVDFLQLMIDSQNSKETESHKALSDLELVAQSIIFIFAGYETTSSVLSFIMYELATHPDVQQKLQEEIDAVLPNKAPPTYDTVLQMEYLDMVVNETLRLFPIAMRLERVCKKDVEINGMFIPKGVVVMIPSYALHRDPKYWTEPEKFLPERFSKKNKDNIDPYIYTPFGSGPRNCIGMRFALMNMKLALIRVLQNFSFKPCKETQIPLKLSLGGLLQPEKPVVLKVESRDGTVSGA
T1 sequence (P20815 whole entry): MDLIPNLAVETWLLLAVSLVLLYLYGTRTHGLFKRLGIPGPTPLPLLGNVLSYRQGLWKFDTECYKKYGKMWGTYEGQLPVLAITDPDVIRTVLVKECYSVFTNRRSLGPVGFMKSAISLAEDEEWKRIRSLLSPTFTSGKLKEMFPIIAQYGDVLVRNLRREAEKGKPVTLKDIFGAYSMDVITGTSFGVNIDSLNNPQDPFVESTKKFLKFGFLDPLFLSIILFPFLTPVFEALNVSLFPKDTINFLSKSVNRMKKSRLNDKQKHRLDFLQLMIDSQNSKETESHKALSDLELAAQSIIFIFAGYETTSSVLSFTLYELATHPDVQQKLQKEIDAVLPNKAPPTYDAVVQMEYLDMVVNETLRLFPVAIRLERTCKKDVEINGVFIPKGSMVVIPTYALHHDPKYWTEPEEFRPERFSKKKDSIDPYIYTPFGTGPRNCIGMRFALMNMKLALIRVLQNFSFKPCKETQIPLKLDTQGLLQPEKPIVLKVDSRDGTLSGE

Turning to `N#C[C@@H]1C[C@@H]2C[C@@H]2N1C(=O)[C@@H](N)C12CC3CC(CC(O)(C3)C1)C2` [SAXAGLIPTIN ANHYDROUS], the Activity result in the series with Hepatocyte is “Not Active”. The Drug metabolism entry (on Cytochrome P450 3A5 [1]; in series [2]; on Cytochrome P450 3A4 [3]) was “metabolite_detected” throughout.

What is called IC50 is the point on the concentration scale where inhibition reaches its midpoint. As for `N#C[C@@H]1C[C@@H]2C[C@@H]2N1C(=O)[C@@H](N)C12CC3CC(O)(CC(O)(C3)C1)C2`, the IC50 on Cytochrome P450 3A4 [4] and at Cytochrome P450 3A4 [5] was more than 200 µM in each case. The Drug metabolism result at Cytochrome P450 3A4 [6] and at Cytochrome P450 3A5 [7] was “metabolite_detected” throughout.

For the origin of these results see ChEMBL document CHEMBL3526095, “Characterization of the in vitro and in vivo metabolism and disposition and cytochrome P450 inhibition/induction profile of saxagliptin in human” (Drug Metab Dispos, 2012).
